Only some compounds are listed: those with a hit (about 5.8% of all), similar ones and a draw of the others.
Pf Dd2 growth – inhibitors of Plasmodium falciparum Dd2 growth; 2.3% of 94,000 active; P. falciparum Dd2 growth, SYBR Green, 72 h; stronger effect = lower value; activity change, % at 10 µM; in the data active = activity change below about -80%; inconclusive = no clear call, values can overlap the other calls
T cruzi growth-1 – inhibitors of T. cruzi proliferation; T. cruzi beta-gal in NIH3T3, GalScreen luminescence, 90 h; inhibition, % at 8.34 µM; 5.9% of 77,000 active; AID 624255;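 active = mean inhibition above about 93%, with at least 55% of replicates each passing it, limit read from the data, passing the limit was not always enough; inconclusive = only one of those two conditions holds; inactive = neither condition holds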
IDH1 mut inh – inhibitors of human IDH1 R132H | IDH1 R132H reductase, diaphorase/resazurin fluorescence, 60 min | inhibition, % at 10 µM | 0.18% of 70,000 active | AID 624101; in the data active = inhibition above about 34%; inconclusive = no clear call, values can overlap the other calls; inactive = below about 11%;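 note: 0% = DMSO and 100% = no enzyme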
Target sequence (O75874 whole entry R132H): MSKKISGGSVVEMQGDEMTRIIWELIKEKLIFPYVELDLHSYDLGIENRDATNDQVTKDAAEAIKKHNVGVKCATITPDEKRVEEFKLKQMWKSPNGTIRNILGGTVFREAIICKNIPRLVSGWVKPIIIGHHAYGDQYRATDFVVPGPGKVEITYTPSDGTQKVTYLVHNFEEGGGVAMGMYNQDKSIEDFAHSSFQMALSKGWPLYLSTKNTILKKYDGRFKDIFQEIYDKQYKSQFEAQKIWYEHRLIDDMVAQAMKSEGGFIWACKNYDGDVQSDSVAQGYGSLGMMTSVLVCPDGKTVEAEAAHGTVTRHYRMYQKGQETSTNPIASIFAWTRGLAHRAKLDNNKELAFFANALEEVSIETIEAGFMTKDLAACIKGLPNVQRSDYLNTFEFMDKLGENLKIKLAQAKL
KDM4C inh – KDM4C (human) demethylase inhibition; Q9H3R0; GST-KDM4C 2-372, H3K9me3 peptide, LANCE TR-FRET; inhibition, % at 12.5 µM; 0.15% of 96,000 active; AID 720574;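 active = mean replicate inhibition above about 25%, with at least 55% of replicates also reaching it, limit read from the data, passing the limit was not always enough; inconclusive = only one of those two conditions met; inactive = neither condition met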
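reagent = H3K9me3 peptide substrate, Fe(II), 2-oxoglutarate | system = GST-tagged GASC-1 (JMJD2C) catalytic fragment, aa 2-372 | amount = enzyme final amount 10 nM | read-out = Fall in 671/618 emission ratio as inhibition | medium = HEPES buffer, pH 7.5, plus ascorbate | schedule = 30 min reaction, 60 min detection, RT | measured by = LANCE TR-FRET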
T cruzi growth-2 – blocks T. cruzi growth in NIH3T3 host cells. shares compounds with T cruzi growth-1. T. cruzi beta-gal in NIH3T3, GalScreen luminescence, 90 h. inhibition, % at 8.35 µM. 72% of 5,600 active;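 active = mean replicate inhibition above about 95% and at least 55% of replicates individually reaching it, limit read from the data; inconclusive = only one of the two criteria is met; inactive = neither criterion is met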
T cruzi growth-3 – Trypanosoma cruzi proliferation inhibition | inhibition, % at 2.09 µM | T. cruzi beta-gal in NIH3T3, GalScreen luminescence, 90 h | 21% of 5,600 active | shares compounds with T cruzi growth-1;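 active = mean inhibition above about 95%, with at least 55% of replicates also reaching it, limit read from the data; inconclusive = meets just one of the two conditions; inactive = meets neither condition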;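 note: plate controls were neutral control median for no effect and positive control median for full effect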
3T3 cytotox – kills mouse NIH/3T3 fibroblasts; shares compounds with T cruzi growth-1; NIH/3T3 viability, CellTiter-Glo ATP luminescence, 90 h; cytotoxicity (signal decrease), % at 8.35 µM; 14% of 5,600 active; AID 651742;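 active = mean signal decrease across replicates above about 35% based on untreated-well scatter, with enough replicates individually passing, limit read from the data; inconclusive = no rule stated though some were filed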;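 note: 0% = median of neutral control wells and 100% = median of positive control wells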
NIH3T3 tox 2 – cytotoxicity in mouse NIH/3T3 fibroblasts. shares compounds with T cruzi growth-1. NIH/3T3 viability, CellTiter-Glo ATP luminescence, 90 h. inhibition, % at 24.9 µM. 56% of 5,600 active;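 active = mean loss of cell viability signal at or above a set limit, and enough replicates individually reaching it; inconclusive = meets only the mean limit or only the replicate share; inactive = meets neither condition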;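 note: 0% = median of neutral control wells and 100% = median of positive control wells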
* = called active by the depositor; ? = inconclusive; . = no result shown.

SMILES | Pf Dd2 growth | T cruzi growth-1 | IDH1 mut inh | KDM4C inh | T cruzi growth-2 | T cruzi growth-3 | 3T3 cytotox | NIH3T3 tox 2
C[C@H]1CN([C@@H](C)CO)C(=O)c2cc(NC(=O)Nc3cccc4ccccc34)ccc2O[C@H]1CN(C)Cc1ccc(-c2ccccc2)cc1 | -12 | 81 | -1 | -4 | . | . | . | .
C[C@@H]1CN([C@H](C)CO)C(=O)c2cccc(NC(=O)c3ccc(-c4nccs4)cc3)c2O[C@@H]1CN(C)C(=O)Nc1ccc2c(c1)OCO2 | -17 | 67 | 1 | 1 | . | . | . | .
CN(C)CC#Cc1ccc([C@@H]2[C@@H](CO)N3CCCCN(S(=O)(=O)c4ccccc4F)C[C@H]23)cc1 | -4 | 111* | . | 2 | 98* | 24 | 1 | 85*
Cc1ccccc1S(=O)(=O)N1CC[C@@H]2[C@H]1c1cc(-c3ccccc3)ccc1N(C)[C@H]2CO | -70 | 98* | . | 0 | 107* | 115* | 12 | 103*
COc1ccc(S(=O)(=O)N(C)C[C@H]2Oc3cc(-c4ccccc4OC)ccc3S(=O)(=O)N([C@H](C)CO)C[C@@H]2C)cc1 | -74 | 123* | . | -2 | 100* | 46 | 47* | 57*
C[C@@H]1CN([C@H](C)CO)C(=O)c2cccc(NC(=O)c3ccc(-c4nccs4)cc3)c2O[C@H]1CN(C)CC1CC1 | -26 | 51 | 4 | 2 | . | . | . | .
COCCNC(=O)c1cc2c(c(-c3cccc(C4=CCCC4)c3)n1)[C@H](CCO)N([S@@](=O)C(C)(C)C)C2 | 42 | 9 | 0 | 1 | . | . | . | .
COc1ccccc1S(=O)(=O)N(C)C[C@H]1Oc2cc(/C=C/c3ccccc3)ccc2S(=O)(=O)N([C@H](C)CO)C[C@@H]1C | -88* | 131* | 0 | 38* | 106* | 97* | 18 | 25*
CC(C)CC#Cc1cnc2c(c1)C(=O)N([C@H](C)CO)C[C@@H](C)[C@H](CN(C)Cc1ccccc1F)O2 | -46 | ? | -1 | 1 | 106* | 58 | 17 | 76*
CO[C@@H]1CN(C)C(=O)c2ccc(NC(=O)c3ccc(-c4ccccc4)cc3)cc2OC[C@H](C)NC[C@@H]1C | ? | -10 | 0 | -4 | . | . | . | .
CO[C@@H]1CN(C)C(=O)c2cc(NC(=O)Nc3cccc(Cl)c3)ccc2OC[C@@H](C)NC[C@H]1C | -23 | -13 | 0 | -1 | . | . | . | .
C[C@H]1CN([C@@H](C)CO)C(=O)c2cc(NC(=O)Cn3cnnn3)ccc2O[C@H]1CN(C)C(=O)Nc1cccc2ccccc12 | 11 | 76 | . | 1 | . | . | . | .
C[C@@H]1CN([C@H](C)CO)C(=O)c2cc(NS(=O)(=O)c3ccc(Cl)cc3)ccc2O[C@@H](C)CCCCO[C@@H]1CN(C)Cc1ccc(C(=O)O)cc1 | -38 | 16 | . | 0 | . | . | . | .
COc1ccccc1NC(=O)N1C[C@H](O)COC[C@H]2O[C@H](CC(=O)NCCc3ccncc3)CC[C@@H]21 | . | ? | . | -1 | 36 | -3 | -1 | -1
C[C@H]1CN([C@@H](C)CO)S(=O)(=O)c2ccc(C#CC(C)(C)O)cc2O[C@@H]1CN(C)Cc1ccc(-c2ccccc2)cc1 | -58 | 118* | . | 0 | 98* | 112* | 120* | 104*
N#C[C@@H]1[C@@H](c2ccc(C#CC3CC3)cc2)[C@H](CO)N1C(=O)Cc1ccccn1 | -57 | 99* | . | -2 | 104* | 75 | ? | 1
CC(C)CC#Cc1ccc([C@@H]2[C@@H](CO)N3CCCCN(C(=O)Nc4ccccc4)C[C@H]23)cc1 | -31 | ? | . | 0 | 94 | 84 | 59* | 106*
O=C(NCc1ccc(F)cc1)[C@@H]1[C@@H](CO)[C@@H]2Cn3c(cccc3=O)[C@@H]2N1CCC(F)(F)F | . | 143* | . | 1 | -1 | -5 | 0 | 1
COc1ccc(C#Cc2ccc([C@H]3[C@H](CO)N4CCCCN(C(=O)Nc5ccccc5F)C[C@@H]34)cc2)cc1 | -75 | 84 | . | -3 | . | . | . | .
COc1ccc(NC(=O)N(C)C[C@@H]2Oc3cc(-c4ccc(C)cc4)ccc3S(=O)(=O)N([C@@H](C)CO)C[C@@H]2C)cc1 | -87* | 104* | 0 | -2 | 115* | 70 | ? | 43*
COc1cccc(-c2ccc3c(c2)[C@H]2[C@H](CCN2C(=O)C2CCOCC2)[C@H](CO)N3)c1 | -24 | ? | . | -2 | 103* | 65 | 3 | 20
CC1=C(C/C=N/NC(=O)c2ccccc2O)C(C)(C)CCC1 | . | . | 0 | . | . | . | . | .
C[C@@H]1CN([C@@H](C)CO)C(=O)c2cc(NC(=O)Cc3cn(C)c4ccccc34)ccc2O[C@H]1CN(C)Cc1ccc(C(F)(F)F)cc1 | 1 | 113* | -4 | 5 | 105* | -1 | 10 | ?
C[C@@H]1CN([C@H](C)CO)C(=O)c2cccc(NC(=O)Nc3ccc(C(F)(F)F)cc3)c2O[C@@H]1CN(C)Cc1ccc(-c2ccccc2)cc1 | -38 | ? | 0 | -3 | 110* | 74 | 14 | 103*
COc1ccc(C#Cc2ccc3c(c2)[C@H]2[C@H](CCN2C(=O)C2CCCCC2)[C@H](CO)N3)cc1 | -37 | 83 | . | -1 | . | . | . | .
SMILES | Pf Dd2 growth | T cruzi growth-1 | IDH1 mut inh | KDM4C inh | T cruzi growth-2 | T cruzi growth-3 | 3T3 cytotox | NIH3T3 tox 2
C[C@H](CO)N1C[C@H](C)[C@H](CN(C)C(=O)NC2CCCCC2)OCCCC[C@H](C)Oc2ccc(N(C)C)cc2C1=O | -52 | 111* | . | 10 | 52 | 20 | -19 | -37
C[C@H](CO)N1C[C@H](C)[C@H](CN(C)Cc2ccccc2)Oc2c(NC(=O)c3cnccn3)cccc2C1=O | -4 | 63 | . | -2 | . | . | . | .
COCC#Cc1ccc2c(c1)O[C@H](CN(C)S(=O)(=O)c1ccc(F)cc1)[C@H](C)CN([C@@H](C)CO)S2(=O)=O | -53 | 101* | 2 | 5 | 76 | 18 | 9 | 55*
Cc1ccc(-c2ccc3c(c2)O[C@H](CN(C)C(=O)C2CCC2)[C@H](C)CN([C@H](C)CO)S3(=O)=O)cc1 | -26 | 87 | 1 | -1 | . | . | . | .
O=C(Nc1ccccc1)N1CCCCN2[C@H](C1)[C@@H](c1ccc(-c3ccccc3)cc1)[C@@H]2CO | -33 | 83 | . | -1 | . | . | . | .
COc1ccc(NC(=O)Nc2ccc3c(c2)C(=O)N([C@@H](C)CO)C[C@H](C)[C@H](CN(C)C(=O)Nc2ccc(C(F)(F)F)cc2)OCCCC[C@H](C)O3)cc1 | -33 | ? | 1 | 2 | 104* | 112* | -19 | 2
C[C@H]1CN([C@@H](C)CO)S(=O)(=O)c2ccc(C#CCN(C)C)cc2O[C@@H]1CN(C)Cc1ccccn1 | -51 | 101* | 0 | 1 | 97* | 99* | 4 | 12

Screens as filed in PubChem BioAssay.
